The source made the active and inactive calls. The calls are words filed in the database; no cut-off is given here.
Assays:
[1] = system: Mus musculus; assay: Reduction of liver weight in DEN/CDAHFD-induced NASH C57BL/6 mouse model at 50 mg/kg, IP for 5 days a week; type: functional, organism-based; details: time 5.0 day
Outline: (§1)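 Male C57BL/6 mice, single IP diethylnitrosamine 35 mg/kg on day 15. From 6 weeks of age fed CDAHFD (60 kcal% fat, 0.1% methionine). From 12 weeks, randomised to IP dosing 5 days/week, drug in 10% (2-hydroxypropyl)-β-cyclodextrin or vehicle alone. Livers harvested at 30 weeks; body weight, liver weight and tumour nodule counts recorded (n=8 per group), with H&E and Sirius red sections; means±SEM, unpaired t-test.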

[2] = system: Mus musculus; assay: Effect on body weight in DEN/CDAHFD-induced NASH C57BL/6 mouse model at 50 mg/kg, IP for 5 days a week; type: functional, organism-based; details: time 5.0 day; outline: as §1
[3] = system: Mus musculus; assay: Antitumor activity in DEN/CDAHFD-induced NASH C57BL/6 mouse model assessed as decrease in tumor nodules at 50 mg/kg, IP for 5 days a week by hematoxylin and eosin staining based microscopic analysis; type: functional, organism-based; details: time 5.0 day; outline: as §1
[4] = system: Mus musculus; assay: Antitumor activity in DEN/CDAHFD-induced NASH C57BL/6 mouse model assessed as decrease in tumor nodules at 50 mg/kg, IP for 5 days a week by sirus red staining based microscopic analysis; type: functional, organism-based; details: time 5.0 day; outline: as §1
[5] = system: Mus musculus; assay: Antitumor activity in DEN/CDAHFD-induced NASH C57BL/6 mouse model assessed as decrease in number of tumor at 50 mg/kg, IP for 5 days a week; type: functional, organism-based; details: time 5.0 day; outline: as §1
[6] = system: Mus musculus; assay: Reduction of liver fibrosis in DEN/CDAHFD-induced NASH C57BL/6 mouse model assessed as decrease in collagen proportional area at 50 mg/kg, IP for 5 days a week; type: functional, organism-based; details: time 5.0 day
Outline: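 Fibrosis was scored as collagen proportional area by quantitative digital analysis of whole-scanned Sirius red-stained liver sections. Sections came from DEN/CDAHFD male C57BL/6 mice harvested at 30 weeks after IP dosing 5 days/week from week 12 (cyclodextrin vehicle), n=3 per group; means±SD.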

[7] = system: Mus musculus; assay: Reduction of liver fibrosis in DEN/CDAHFD-induced NASH C57BL/6 mouse model assessed as decrease in Acta2 gene expression at 50 mg/kg, IP for 5 days a week by qRT-PCR analysis; type: functional, organism-based; details: time 5.0 day
Outline: (§2)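 DEN (35 mg/kg IP, day 15)/CDAHFD-fed male C57BL/6 mice were dosed IP 5 days/week from 12 weeks of age in 10% hydroxypropyl-β-cyclodextrin, or given vehicle. Livers were taken at 30 weeks and hepatic fibrotic and inflammatory gene expression was quantified by qRT-PCR, n=3 per group; means±SD, unpaired t-test.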

[8] = system: Mus musculus; assay: Reduction of liver fibrosis in DEN/CDAHFD-induced NASH C57BL/6 mouse model assessed as decrease in Col1A gene expression at 50 mg/kg, IP for 5 days a week by qRT-PCR analysis; type: functional, organism-based; details: time 5.0 day; outline: as §2
[9] = system: Mus musculus; assay: Reduction of liver fibrosis in DEN/CDAHFD-induced NASH C57BL/6 mouse model assessed as decrease in Tgf gene expression at 50 mg/kg, IP for 5 days a week by qRT-PCR analysis; type: functional, organism-based; details: time 5.0 day; outline: as §2
[10] = system: Mus musculus; assay: Reduction of liver inflammation in DEN/CDAHFD-induced NASH C57BL/6 mouse model assessed as decrease in Ccl2 gene expression at 50 mg/kg, IP for 5 days a week by qRT-PCR analysis; type: functional, organism-based; details: time 5.0 day; outline: as §2
[11] = system: Mus musculus; assay: Reduction of liver inflammation in DEN/CDAHFD-induced NASH C57BL/6 mouse model assessed as decrease in TNFa gene expression at 50 mg/kg, IP for 5 days a week by qRT-PCR analysis; type: functional, organism-based; details: time 5.0 day; outline: as §2
[12] = system: Mus musculus; assay: Effect on c-Myc expression in DEN/CDAHFD-induced NASH C57BL/6 mouse model at 50 mg/kg, IP for 5 days a week by Western blot analysis; type: functional, organism-based; details: time 5.0 day
Outline: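 Liver lysates from control/PBS, vehicle and treated DEN/CDAHFD mice (n=3 each; 30 weeks; IP 5 days/week in 10% hydroxypropyl-β-cyclodextrin) were probed by western blot for c-Myc. Blots from six animals were quantified by densitometry and compared by unpaired t-test.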

[13] = system: Mus musculus; assay: Decrease in EPCAM gene expression in DEN/CDAHFD-induced NASH C57BL/6 mouse model at 50 mg/kg, IP for 5 days a week by CHIP-qPCR assay; type: functional, organism-based; details: time 5.0 day
Outline: (§3)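 ChIP-qPCR on livers of control, DEN/CDAHFD and treated DEN/CDAHFD mice (IP 5 days/week from week 12, harvest at 30 weeks) measured BRD4 recruitment to promoter-enhancer regions of the named genes, using BRD4 antibody against an IgG control. Groups were compared by Mann-Whitney U test.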

[14] = system: Mus musculus; assay: Decrease in SOX9 gene expression in DEN/CDAHFD-induced NASH C57BL/6 mouse model at 50 mg/kg, IP for 5 days a week by CHIP-qPCR assay; type: functional, organism-based; details: time 5.0 day; outline: as §3
[15] = system: Mus musculus; assay: Decrease in KRT7 gene expression in DEN/CDAHFD-induced NASH C57BL/6 mouse model at 50 mg/kg, IP for 5 days a week by CHIP-qPCR assay; type: functional, organism-based; details: time 5.0 day; outline: as §3
[16] = system: Mus musculus; assay: Decrease in NFkappaB2 gene expression in DEN/CDAHFD-induced NASH C57BL/6 mouse model at 50 mg/kg, IP for 5 days a week by CHIP-qPCR assay; type: functional, organism-based; details: time 5.0 day; outline: as §3
[17] = system: Huh-7.5.1; assay: Inhibition of Histone acetyltransferase in human Huh7.5.1 cells assessed as hepatitis C virus-induced NFkappaB mRNA level measured after 72 hrs; type: cell-based
Outline: (§4)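 Huh7.5.1 cells differentiated with dimethyl sulfoxide, then infected with HCV until they expressed the poor-prognosis status of the prognostic liver signature. Infected cells were then incubated with chromatin modifier/reader inhibitors. Concentrations were chosen as non-toxic from MTT viability tests on non-infected differentiated cells at 72 h (n=3, viability relative to untreated cells).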

[18] = system: Huh-7.5.1; assay: Inhibition of Histone acetyltransferase in human Huh7.5.1 cells assessed as hepatitis C virus-induced EGF mRNA level measured after 72 hrs; type: cell-based; outline: as §4
[19] = system: Huh-7.5.1; assay: Inhibition of Histone acetyltransferase in human Huh7.5.1 cells infected with hepatitis C virus assessed as effect on viral load; type: cell-based

SMILES | inhibition [1] | Activity [2] | inhibition [3] | inhibition [4] | inhibition [5] | inhibition [6] | inhibition [7] | inhibition [8] | inhibition [9] | inhibition [10] | inhibition [11] | Activity [12] | inhibition [13] | inhibition [14] | inhibition [15] | inhibition [16] | inhibition [17] | inhibition [18] | inhibition [19]
Cc1sc2c(c1C)C(c1ccc(Cl)cc1)=N[C@@H](CC(=O)OC(C)(C)C)c1nnc(C)n1-2 | Active | inactive | Active | Active | Active | Active | Active | Active | Active | Active | Active | inactive | Active | Active | Active | Active |  |  | 
COc1cc(/C=C/c2cc(/C=C/c3ccc(O)c(OC)c3)n(-c3ccc(C(=O)O)cc3)n2)ccc1O |  |  |  |  |  |  |  |  |  |  |  |  |  |  |  |  | Active | Active | inactive
CC1=NN(c2ccc(C(=O)O)cc2)C(=O)/C1=C\c1ccc(-c2cc(C)c(C)cc2[N+](=O)[O-])o1 |  |  |  |  |  |  |  |  |  |  |  |  |  |  |  |  |  |  | inactive

Source: ChEMBL document CHEMBL5712089, “Targeting clinical epigenetic reprogramming for chemoprevention of metabolic and viral hepatocellular carcinoma” (Gut, 2021)
